Data on four compounds can be found in ChEMBL document CHEMBL2062449, “Eco-friendly synthesis and biological evaluation of substituted pyrano[2,3-c]pyrazoles” (Bioorg Med Chem Lett, 2012).

The subject of assay [1] is Staphylococcus aureus. Put plainly: Antibacterial activity against Staphylococcus aureus at […] after 24 hrs by agar diffusion method. Format: functional. The essentials: (§1)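 Single-concentration antibacterial screen at 100 μg/50 μL per test against the standard bacterial strains.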
Assay [2] concerns Bacillus subtilis. Put plainly: Antibacterial activity against Bacillus subtilis at […] after 24 hrs by agar diffusion method. Format: functional. An outline of the steps: as §1
Assay [3] has as its system Escherichia coli. The assay is described as follows: Antibacterial activity against Escherichia coli at […] after 24 hrs by agar diffusion method. The format is functional. An outline of the steps: as §1
Assay [4] has as its system Pseudomonas aeruginosa. Put plainly: Antibacterial activity against Pseudomonas aeruginosa at 100 ug/[…] after 24 hrs by agar diffusion method. Format: functional. The essentials: as §1
Assay [5] concerns Rattus norvegicus. Put plainly: Antiinflammatory activity in Wistar rat assessed as protection against carrageenan-induced paw edema at 100 mg/kg, po administered 1 hr before carrageenan challenge measured after 30 mins. The format is functional.
The subject of assay [6] is Rattus norvegicus. Put plainly: Antiinflammatory activity in Wistar rat assessed as protection against carrageenan-induced paw edema at 100 mg/kg, po administered 1 hr before carrageenan challenge measured after 1 hr. The format is functional.
In assay [7] the test system is Rattus norvegicus. The assay is described as follows: Antiinflammatory activity in Wistar rat assessed as protection against carrageenan-induced paw edema at 100 mg/kg, po administered 1 hr before carrageenan challenge measured after 2 hrs. Format: functional.
Assay [8] deals with Rattus norvegicus. The assay is described as follows: Antiinflammatory activity in Wistar rat assessed as protection against carrageenan-induced paw edema at 100 mg/kg, po administered 1 hr before carrageenan challenge measured after 3 hrs. Format: functional.
The subject of assay [9] is Rattus norvegicus. Put plainly: Antiinflammatory activity in Wistar rat assessed as protection against carrageenan-induced paw edema at 100 mg/kg, po administered 1 hr before carrageenan challenge measured after 4 hrs. Format: functional.
Assay [10] has as its system MCF7. The assay is described as follows: Cytotoxicity against estrogen receptor-positive human MCF7 cells assessed as inhibition of cell proliferation at 1 ug/ml after 24 hrs by MTT assay. The format is functional. As to conditions: MCF7, 24 h. An outline of the steps:
(§2)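 MTT assay on MCF-7 human breast cancer cells, Taxol as reference; percentage inhibition of cell proliferation read at graded concentrations from 0.1 to 50 μg/mL (typically five or six levels per compound); IC50 in μg/mL derived from the inhibition series.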

The subject of assay [11] is MCF7. The assay is described as follows: Cytotoxicity against estrogen receptor-positive human MCF7 cells assessed as inhibition of cell proliferation at 5 ug/ml after 24 hrs by MTT assay. The format is functional. As to conditions: MCF7, 24 h. The essentials: as §2
The subject of assay [12] is MCF7. Put plainly: Cytotoxicity against estrogen receptor-positive human MCF7 cells assessed as inhibition of cell proliferation at 0.5 ug/ml after 24 hrs by MTT assay. Format: functional. As to conditions: MCF7, 24 h. The essentials: as §2
In assay [13] the test system is MCF7. Put plainly: Cytotoxicity against estrogen receptor-positive human MCF7 cells assessed as inhibition of cell proliferation at 0.1 ug/ml after 24 hrs by MTT assay. Format: functional. As to conditions: MCF7, 24 h. An outline of the steps: as §2
For assay [14], the system named is MCF7. Put plainly: Cytotoxicity against estrogen receptor-positive human MCF7 cells assessed as inhibition of cell proliferation at 0.25 ug/ml after 24 hrs by MTT assay. As to conditions: MCF7, 24 h. The format is functional. An outline of the steps: as §2
The test system of assay [15] is MCF7. Put plainly: Cytotoxicity against estrogen receptor-positive human MCF7 cells assessed as inhibition of cell proliferation at 2.5 ug/ml after 24 hrs by MTT assay. Format: functional. As to conditions: MCF7, 24 h. The essentials: as §2
For assay [16], the system named is MCF7. The assay is described as follows: Cytotoxicity against estrogen receptor-positive human MCF7 cells assessed as inhibition of cell proliferation after 24 hrs by MTT assay. Format: functional, cell-based. As to conditions: Homo sapiens, MCF7, 24 h; read-out: IC50. An outline of the steps: as §2
The test system of assay [17] is Staphylococcus aureus. The assay is described as follows: Antibacterial activity against Staphylococcus aureus after 18 to 24 hrs by broth microdilution method. Format: functional.
The subject of assay [18] is Bacillus subtilis. The assay is described as follows: Antibacterial activity against Bacillus subtilis after 18 to 24 hrs by broth microdilution method. Format: functional.
Assay [19] has as its system Escherichia coli. Put plainly: Antibacterial activity against Escherichia coli after 18 to 24 hrs by broth microdilution method. The format is functional.
For assay [20], the system named is Pseudomonas aeruginosa. Put plainly: Antibacterial activity against Pseudomonas aeruginosa after 18 to 24 hrs by broth microdilution method. Format: functional.
The test system of assay [21] is MCF7. Put plainly: Cytotoxicity against estrogen receptor-positive human MCF7 cells assessed as inhibition of cell proliferation at 2 ug/ml after 24 hrs by MTT assay. The format is functional. As to conditions: MCF7, 24 h. The essentials:
as §2

Assay [22] deals with MCF7. Put plainly: Cytotoxicity against estrogen receptor-positive human MCF7 cells assessed as inhibition of cell proliferation at 3 ug/ml after 24 hrs by MTT assay. Format: functional. As to conditions: MCF7, 24 h. An outline of the steps: as §2
In assay [23] the test system is MCF7. Put plainly: Cytotoxicity against estrogen receptor-positive human MCF7 cells assessed as inhibition of cell proliferation at 4 ug/ml after 24 hrs by MTT assay. The format is functional. As to conditions: MCF7, 24 h. An outline of the steps: as §2
The subject of assay [24] is MCF7. Put plainly: Cytotoxicity against estrogen receptor-positive human MCF7 cells assessed as inhibition of cell proliferation at 6 ug/ml after 24 hrs by MTT assay. Format: functional. As to conditions: MCF7, 24 h. The essentials:
as §2

Assay [25] has as its system MCF7. The assay is described as follows: Cytotoxicity against estrogen receptor-positive human MCF7 cells assessed as inhibition of cell proliferation at 8 ug/ml after 24 hrs by MTT assay. The format is functional. As to conditions: MCF7, 24 h. An outline of the steps: as §2
Assay [26] has as its system MCF7. Put plainly: Cytotoxicity against estrogen receptor-positive human MCF7 cells assessed as inhibition of cell proliferation at 10 ug/ml after 24 hrs by MTT assay. Format: functional. As to conditions: MCF7, 24 h. An outline of the steps: as §2
Assay [27] deals with MCF7. The assay is described as follows: Cytotoxicity against estrogen receptor-positive human MCF7 cells assessed as inhibition of cell proliferation at 25 ug/ml after 24 hrs by MTT assay. The format is functional. As to conditions: MCF7, 24 h. An outline of the steps:
as §2

Assay [28] has as its system MCF7. Put plainly: Cytotoxicity against estrogen receptor-positive human MCF7 cells assessed as inhibition of cell proliferation at 50 ug/ml after 24 hrs by MTT assay. Format: functional. As to conditions: MCF7, 24 h. An outline of the steps: as §2

Converted amounts (≈) assume the structure as drawn.

With `Cc1[nH]nc2c1C(c1cccc(Oc3ccccc3)c1)C(C#N)=C(N)O2` (centres undefined), the “inhibition zone (IZ)” value was 7 mm in assay [1], 9 mm in [2], 9 mm in assay [3] and 11 mm in assay [4]. Besides, the Activity in [5] is reported as 17.6%; in assay [6] it was 33.3%; in [7], 47.9%; in assay [8] it was 66.6%; in assay [9], 61.5%. The inhibition at 1 µg/mL in [10] amounted to 43.5%. The inhibition at 5 µg/mL in assay [11] amounted to 83.7%. The inhibition at 0.5 µg/mL in assay [12] amounted to 20.2%. The inhibition at 0.1 µg/mL in assay [13] is 8.26%. In addition, the inhibition at 0.25 µg/mL in assay [14] was found to be 14%. The inhibition at 2.5 µg/mL in assay [15] turned out to be 68.6%. In addition, the 50% inhibitory concentration (IC50) in assay [16] was found to be 1.63 µg/mL (≈ 4.73 µM).
Regarding `Cc1n[nH]c2c1C(c1cccs1)C(C#N)=C(N)O2` (centres undefined), the “inhibition zone (IZ)” value in [1] stood at 15 mm; in [2] it was 18 mm; in [3], 20 mm; in assay [4] it was 14 mm. The minimal inhibitory concentration (MIC) in [17], in [18], in [19] and in [20] was 3.12 µg/mL (≈ 12.1 µM) throughout. The Activity came out at 23.5% in [5]; 38.8% in [6]; 50.8% in assay [7]; 64.5% in [8]; 51.6% in assay [9]. For the same compound, the inhibition at 1 µg/mL in assay [10] was determined as 0.28%. Moreover, the inhibition at 5 µg/mL in assay [11] was determined as 61.7%. The inhibition at 2 µg/mL in [21] is 19.1%. Moreover, the inhibition at 3 µg/mL in [22] was 22%. Also, in assay [23], the inhibition at 4 µg/mL amounted to 41.8%. Moreover, the IC50 in assay [16] worked out at 4.44 µg/mL (≈ 17.2 µM).
Take `CC1=NN=C2OC(N)=C(C#N)C(c3ccc(Oc4nc(Cl)c(Cl)cc4Cl)cc3)C12` (centres undefined): the “inhibition zone (IZ)” value in assay [1] was found to be 15 mm; in assay [2], 20 mm; in [3], 22 mm; in [4] it was 14 mm. Further, the minimal inhibitory concentration (MIC) amounted to 3.12 µg/mL (≈ 6.96 µM) in [17], 6.25 µg/mL (≈ 13.9 µM) in assay [18], 1.56 µg/mL (≈ 3.48 µM) in [19] and 3.12 µg/mL (≈ 6.96 µM) in assay [20]. Moreover, the Activity amounted to 29.4% in [5]; 50% in assay [6]; 67.1% in assay [7]; 72% in [8]; 54.9% in [9]. The inhibition at 1 µg/mL in assay [10] was 17.4%. Moreover, in assay [21], the inhibition at 2 µg/mL was 31.9%. The inhibition at 4 µg/mL in [23] worked out at 42.5%. Besides, the inhibition at 0.5 µg/mL in assay [12] is 5.34%. In addition, the inhibition at 6 µg/mL in assay [24] is 65.2%. In assay [25], the inhibition at 8 µg/mL is 68.6%. Besides, the IC50 in [16] turned out to be 4.46 µg/mL (≈ 9.95 µM).
Turning to `Cc1[nH]nc2c1C(c1cccc(Oc3nc(Cl)c(Cl)cc3Cl)c1)C(C#N)=C(N)O2` (centres undefined), the “inhibition zone (IZ)” value in [1] was 16 mm; in assay [2], 21 mm; in assay [3] it was 23 mm; in [4], 15 mm. Further, the minimal inhibitory concentration (MIC) came to 6.25 µg/mL (≈ 13.9 µM) in assay [17], 6.25 µg/mL (≈ 13.9 µM) in assay [18], 3.12 µg/mL (≈ 6.96 µM) in [19] and 6.25 µg/mL (≈ 13.9 µM) in [20]. In addition, the Activity is reported as 23.5% in [5]; 47.2% in assay [6]; 64.3% in assay [7]; 70.9% in assay [8]; 53.8% in assay [9]. Besides, in assay [10], the inhibition at 1 µg/mL stood at 0.41%. Further, the inhibition at 5 µg/mL in assay [11] is 16.3%. In assay [26], the inhibition at 10 µg/mL is 34.6%. Moreover, the inhibition at 25 µg/mL in assay [27] came to 42.4%. The inhibition at 50 µg/mL in [28] is 50.1%. Also, the IC50 in assay [16] worked out at 42.8 µg/mL (≈ 95.5 µM).
